Laboratory results taken from ChEMBL document CHEMBL4038305, “Benzoxaborole Antimalarial Agents. Part 5. Lead Optimization of Novel Amide Pyrazinyloxy Benzoxaboroles and Identification of a Preclinical Candidate” (J Med Chem, 2017).

Experiments:
Plasmodium falciparum [1] = test: Antimalarial activity against chloroquine-sensitive Plasmodium falciparum 3D7 infected in human erythrocytes assessed as reduction in [3H]-hypoxanthine incorporation preincubated for 24 hrs followed by [3H]-hypoxanthine addition measured after 24 hrs by scintillation counting method; type: functional, cell-based
Summary of the method: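 P. falciparum 3D7 cultures were exposed to the compound for 48 h, with atovaquone as the reference control. IC50 was taken from three replicates.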

Plasmodium falciparum [2] = test: Antimalarial activity against chloroquine-resistant Plasmodium falciparum W2 infected in human erythrocytes after 48 hrs by YOYO-1 dye based flow cytometric analysis; type: functional, cell-based; details: W2, 48 h
Summary of the method: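 P. falciparum W2 cultures were exposed to the compound for 48 h, with artemisinin and chloroquine as reference controls. IC50 was taken from two independent replicates.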

Plasmodium berghei [3] = test: Antimalarial activity against Plasmodium berghei infected in Swiss Webster mouse assessed as mouse survival rate at 33 mg/kg administered once daily via oral gavage for 4 consecutive days beginning 1 hr after infection measured on day 4 post infection relative to control; type: functional
Summary of the method: (§1)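 P. berghei-infected erythrocytes taken from a previously infected mouse were injected intraperitoneally. Oral dosing, once daily for 4 consecutive days, began 1 h after infection, in polyethylene glycol 300/propylene glycol/water (55/25/20 by weight). Chloroquine at 30 mg/kg was the positive control, with a vehicle-only group. Percent survival was recorded daily from day 4 to day 20.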

Plasmodium berghei [4] = test: Antimalarial activity against Plasmodium berghei infected in Swiss Webster mouse assessed as mouse survival rate at 100 mg/kg administered once daily via oral gavage for 4 consecutive days beginning 1 hr after infection measured on day 5 post infection relative to control; type: functional
Summary of the method: (§2)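 Mice given an intraperitoneal injection of P. berghei-infected erythrocytes taken from a previously infected animal. Oral dosing once daily for 4 consecutive days, starting 1 h after infection. Vehicle: polyethylene glycol 300/propylene glycol/water (weight ratio 55/25/20). Percent survival recorded daily from day 4 to day 20. Chloroquine 30 mg/kg and vehicle-only groups served as controls.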

Plasmodium berghei [5] = test: Antimalarial activity against Plasmodium berghei infected in Swiss Webster mouse assessed as mouse survival rate at 33 mg/kg administered once daily via oral gavage for 4 consecutive days beginning 1 hr after infection measured on day 5 post infection relative to control; type: functional; summary of the method: as §1
Plasmodium berghei [6] = test: Antimalarial activity against Plasmodium berghei infected in Swiss Webster mouse assessed as mouse survival rate at 11 mg/kg administered once daily via oral gavage for 4 consecutive days beginning 1 hr after infection measured on day 5 post infection relative to control; type: functional; summary of the method: as §1
Plasmodium berghei [7] = test: Antimalarial activity against Plasmodium berghei infected in Swiss Webster mouse assessed as mouse survival rate at 100 mg/kg administered once daily via oral gavage for 4 consecutive days beginning 1 hr after infection measured on day 6 post infection relative to control; type: functional; summary of the method: as §2
Plasmodium berghei [8] = test: Antimalarial activity against Plasmodium berghei infected in Swiss Webster mouse assessed as mouse survival rate at 33 mg/kg administered once daily via oral gavage for 4 consecutive days beginning 1 hr after infection measured on day 6 post infection relative to control; type: functional; summary of the method: as §1
Plasmodium berghei [9] = test: Antimalarial activity against Plasmodium berghei infected in Swiss Webster mouse assessed as mouse survival rate at 11 mg/kg administered once daily via oral gavage for 4 consecutive days beginning 1 hr after infection measured on day 7 post infection relative to control; type: functional; summary of the method: as §1
Plasmodium berghei [10] = test: Antimalarial activity against Plasmodium berghei infected in Swiss Webster mouse assessed as mouse survival rate at 100 mg/kg administered once daily via oral gavage for 4 consecutive days beginning 1 hr after infection measured on day 8 post infection relative to control; type: functional; summary of the method: as §2
Plasmodium berghei [11] = test: Antimalarial activity against Plasmodium berghei infected in Swiss Webster mouse assessed as mouse survival rate at 33 mg/kg administered once daily via oral gavage for 4 consecutive days beginning 1 hr after infection measured on day 8 post infection relative to control; type: functional; summary of the method: as §1
Plasmodium berghei [12] = test: Antimalarial activity against Plasmodium berghei infected in Swiss Webster mouse assessed as mouse survival rate at 11 mg/kg administered once daily via oral gavage for 4 consecutive days beginning 1 hr after infection measured on day 8 post infection relative to control; type: functional; summary of the method: as §1
Plasmodium berghei [13] = test: Antimalarial activity against Plasmodium berghei infected in Swiss Webster mouse assessed as mouse survival rate at 100 mg/kg administered once daily via oral gavage for 4 consecutive days beginning 1 hr after infection measured on day 9 post infection relative to control; type: functional; summary of the method: as §2
Plasmodium berghei [14] = test: Antimalarial activity against Plasmodium berghei infected in Swiss Webster mouse assessed as mouse survival rate at 100 mg/kg administered once daily via oral gavage for 4 consecutive days beginning 1 hr after infection measured on day 10 post infection relative to control; type: functional; summary of the method: as §2
[15] = Metabolic stability in human hepatocytes at 22 uM after 44 hrs; type: ADME, cell-based, Hepatocyte
Plasmodium berghei [16] = test: Antimalarial activity against Plasmodium berghei infected in Swiss Webster mouse assessed as mouse survival rate at 1.2 mg/kg administered once daily via oral gavage for 4 consecutive days beginning 1 hr after infection measured on day 4 post infection relative to control; type: functional; summary of the method: as §2
Plasmodium berghei [17] = test: Antimalarial activity against Plasmodium berghei infected in Swiss Webster mouse assessed as mouse survival rate at 0.4 mg/kg administered once daily via oral gavage for 4 consecutive days beginning 1 hr after infection measured on day 4 post infection relative to control; type: functional; summary of the method: as §2
Plasmodium berghei [18] = test: Antimalarial activity against Plasmodium berghei infected in Swiss Webster mouse assessed as mouse survival rate at 0.4 mg/kg administered once daily via oral gavage for 4 consecutive days beginning 1 hr after infection measured on day 5 post infection relative to control; type: functional; summary of the method: as §2
Plasmodium berghei [19] = test: Antimalarial activity against Plasmodium berghei infected in Swiss Webster mouse assessed as mouse survival rate at 3.7 mg/kg administered once daily via oral gavage for 4 consecutive days beginning 1 hr after infection measured on day 6 post infection relative to control; type: functional; summary of the method: as §1
Plasmodium berghei [20] = test: Antimalarial activity against Plasmodium berghei infected in Swiss Webster mouse assessed as mouse survival rate at 1.2 mg/kg administered once daily via oral gavage for 4 consecutive days beginning 1 hr after infection measured on day 6 post infection relative to control; type: functional; summary of the method: as §2
Plasmodium berghei [21] = test: Antimalarial activity against Plasmodium berghei infected in Swiss Webster mouse assessed as mouse survival rate at 3.7 mg/kg administered once daily via oral gavage for 4 consecutive days beginning 1 hr after infection measured on day 7 post infection relative to control; type: functional; summary of the method: as §1
Plasmodium berghei [22] = test: Antimalarial activity against Plasmodium berghei infected in Swiss Webster mouse assessed as mouse survival rate at 0.4 mg/kg administered once daily via oral gavage for 4 consecutive days beginning 1 hr after infection measured on day 7 post infection relative to control; type: functional; summary of the method: as §2
Plasmodium berghei [23] = test: Antimalarial activity against Plasmodium berghei infected in Swiss Webster mouse assessed as mouse survival rate at 33 mg/kg administered once daily via oral gavage for 4 consecutive days beginning 1 hr after infection measured on day 9 post infection relative to control; type: functional; summary of the method: as §1
Plasmodium berghei [24] = test: Antimalarial activity against Plasmodium berghei infected in Swiss Webster mouse assessed as mouse survival rate at 33 mg/kg administered once daily via oral gavage for 4 consecutive days beginning 1 hr after infection measured on day 12 post infection relative to control; type: functional; summary of the method: as §1
Plasmodium berghei [25] = test: Antimalarial activity against Plasmodium berghei infected in Swiss Webster mouse assessed as mouse survival rate at 33 mg/kg administered once daily via oral gavage for 4 consecutive days beginning 1 hr after infection measured on day 14 post infection relative to control; type: functional; summary of the method: as §1
Plasmodium falciparum [26] = test: Antimalarial activity against Plasmodium falciparum 3D7 0087/N9 infected in NOD/SCID IL2R gamma null mouse assessed as reduction in parasitemia administered once daily via oral gavage for 4 consecutive days measured on day 4 post infection; type: functional; details: 3D7 0087/N9, po, 96 h
Summary of the method: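 Human-erythrocyte-engrafted NODscidIL2Rγnull mice carrying P. falciparum Pf3D70087/N9 in peripheral blood; compound given orally once daily for four consecutive days.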

Row | Compound | IC50 (Plasmodium falciparum [1]) [nM] | IC50 (Plasmodium falciparum [2]) [nM] | survival at 33 mg/kg (Plasmodium berghei [3]) [%] | survival at 100 mg/kg (Plasmodium berghei [4]) [%] | survival at 33 mg/kg (Plasmodium berghei [5]) [%] | survival at 11 mg/kg (Plasmodium berghei [6]) [%] | survival at 100 mg/kg (Plasmodium berghei [7]) [%] | survival at 33 mg/kg (Plasmodium berghei [8]) [%] | survival at 11 mg/kg (Plasmodium berghei [9]) [%] | survival at 100 mg/kg (Plasmodium berghei [10]) [%] | survival at 33 mg/kg (Plasmodium berghei [11]) [%] | survival at 100 mg/kg (Plasmodium berghei [13]) [%] | survival at 100 mg/kg (Plasmodium berghei [14]) [%] | survival at 1.2 mg/kg (Plasmodium berghei [16]) [%] | survival at 0.4 mg/kg (Plasmodium berghei [17]) [%] | survival at 0.4 mg/kg (Plasmodium berghei [18]) [%] | survival at 3.7 mg/kg (Plasmodium berghei [19]) [%] | survival at 1.2 mg/kg (Plasmodium berghei [20]) [%] | survival at 3.7 mg/kg (Plasmodium berghei [21]) [%] | survival at 33 mg/kg (Plasmodium berghei [23]) [%] | also measured
1 | Cc1c(Oc2cnc(C(=O)NC(C)CO)cn2)ccc2c1B(O)OC2 (stereo not drawn) | 994 | 342 | 100 | 100 | 100 | 40 | 100 | 100 | 40 | 100 | 0 | 80 | 40 | – | – | – | – | – | – | – | survival at 11 mg/kg (Plasmodium berghei [12]): 0%
2 | Cc1c(Oc2cnc(C(=O)N3CC(O)(C4CC4)C3)cn2)ccc2c1B(O)OC2 | 134 | 51.7 | 100 | 100 | 100 | 100 | 100 | 100 | 0 | 100 | 100 | 100 | 100 | 100 | 100 | 100 | 100 | 100 | 0 | 100 | Stability [15]: Stable; survival at 0.4 mg/kg (Plasmodium berghei [22]): 0%; survival at 33 mg/kg (Plasmodium berghei [24]): 40%; survival at 33 mg/kg (Plasmodium berghei [25]): 0%; ED90 (Plasmodium falciparum [26]): < 5 mg/kg
3 | Cc1c(Oc2cnc(C(=O)N[C@@H](CO)CC(F)(F)F)cn2)ccc2c1B(O)OC2 | 149 | 82.2 | 100 | 100 | 100 | 100 | 100 | 100 | 0 | 100 | 100 | 100 | 100 | 100 | 100 | 100 | 100 | 100 | 0 | 100 | survival at 0.4 mg/kg (Plasmodium berghei [22]): 0%
4 | Cc1c(Oc2cnc(C(=O)N3CC(O)(C(F)(F)F)C3)cn2)ccc2c1B(O)OC2 | 8 | 6.6 | 100 | 100 | 100 | 100 | 100 | 100 | 100 | 100 | 100 | 100 | 100 | – | 100 | 100 | 100 | – | 0 | 100 | Stability [15]: Stable; survival at 0.4 mg/kg (Plasmodium berghei [22]): 0%; survival at 11 mg/kg (Plasmodium berghei [12]): 0%; survival at 33 mg/kg (Plasmodium berghei [24]): 50%; survival at 33 mg/kg (Plasmodium berghei [25]): 0%; ED90 (Plasmodium falciparum [26]): < 5 mg/kg
5 | Cc1c(Oc2cnc(C(=O)NCCO)cn2)ccc2c1B(O)OC2 | 1080 | 372 | 100 | 100 | 100 | 100 | 100 | 100 | 0 | 40 | – | 40 | 0 | 100 | – | – | 100 | 100 | 0 | – | –
6 | CCCC1(O)CN(C(=O)c2cnc(Oc3ccc4c(c3C)B(O)OC4)cn2)C1 | 54 | 15.9 | 100 | 100 | 100 | 100 | 100 | 100 | 80 | 100 | 100 | 100 | 100 | 100 | 100 | 100 | 100 | 100 | 0 | 100 | Stability [15]: Stable; survival at 0.4 mg/kg (Plasmodium berghei [22]): 0%; survival at 11 mg/kg (Plasmodium berghei [12]): 80%; survival at 33 mg/kg (Plasmodium berghei [24]): 100%; survival at 33 mg/kg (Plasmodium berghei [25]): 0%
7 | CCC[C@H](CO)NC(=O)c1cnc(Oc2ccc3c(c2C)B(O)OC3)cn1 | 201 | 161 | 100 | 100 | 100 | 100 | 100 | 100 | 0 | 100 | 100 | 100 | 100 | 100 | – | – | 100 | 100 | 0 | 0 | ED90 (Plasmodium falciparum [26]): 2.5 mg/kg
8 | Cc1c(Oc2cnc(C(=O)N3CC(O)(C(C)C)C3)cn2)ccc2c1B(O)OC2 | 57 | 40.7 | 100 | 100 | 100 | 100 | 100 | 100 | 60 | 100 | 100 | 100 | 100 | – | 100 | 100 | 100 | – | 0 | 100 | Stability [15]: Stable; survival at 0.4 mg/kg (Plasmodium berghei [22]): 0%; survival at 11 mg/kg (Plasmodium berghei [12]): 60%; survival at 33 mg/kg (Plasmodium berghei [24]): 100%; survival at 33 mg/kg (Plasmodium berghei [25]): 0%; ED90 (Plasmodium falciparum [26]): < 5 mg/kg
